Sampled rows, rich in hits. Any-hit rate of the full collection: about 1.2%.
HCV core dimer: blocks dimerization of HCV core protein; hit rate 0.33% among 300,000; AID 1899; TR-FRET GST/Flag-core106 dimerization, 1536-well; inhibition, % at 5 µM;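 active means inhibition above the mean of all tested compounds plus 3 SD, set per screening campaign, cut at about 45% in these data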
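System: GST-tagged and Flag-tagged HCV core protein residues 1-106 / Input: core106 proteins, GST 13.5 nM and Flag 17 nM / Buffer or medium: KF-containing HEPES buffer, pH 7.45, DTT, CHAPS, BSA / Probe or stimulus: Eu-anti-GST and XL665-anti-Flag labelled anti-tag antibodies / Schedule: 4 h, 22.5 °C incubation / Technique: TR-FRET 671 and 617 nm emission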
ASAP1 inh: ASAP1 ArfGAP inhibition; Q9ULH1; ASAP1-stimulated ARF1 GTP hydrolysis, GDP FP detection; inhibition, % at 16.5 µM; hit rate 0.19% among 360,000; in the data active means inhibition above about 25%;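 further: 0% = vehicle with enzyme and substrate and 100% = no enzyme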
ARFGAP1 inhibitor: inhibits rat ARF GTPase activating protein 1; hit rate 0.26% among 360,000; Arfgap1-stimulated ARF1 GTP hydrolysis, GDP FP detection; inhibition, % at 16.5 µM;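 active means inhibition above a per-plate limit, mean inhibition of low control wells plus 3 SD, cut at about 25% in these data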;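 further: 0% = DMSO wells with enzyme and 100% = wells lacking Arfgap1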
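Material – truncated rat Arfgap1 GAP domain · Buffer or medium – HEPES-based buffer, pH 7.5 · Reagent – human ARF1(Δ1-17)-GTP substrate · Dosing – 16.5 µM single point, 1.26% DMSO · Schedule – GTP hydrolysis reaction 2 h at 25 °C · Technique – GDP detection by fluorescence polarization · Benchmarks – No-Arfgap1 wells (100%) versus DMSO full-reaction wells (0%) · Repeats – single replicate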
NPR1 activator: GC-A (human) enzyme activation. P16066. HEK293 GC-A cells, cGMP TR-FRET, EC30 ANP; 0% at EC30 ANP, 100% saturating ANP. activation, % at 10 µM. hit rate 0.14% among 370,000; in the data active means activation above about 40%
Target sequence (P16066 whole entry, looked up): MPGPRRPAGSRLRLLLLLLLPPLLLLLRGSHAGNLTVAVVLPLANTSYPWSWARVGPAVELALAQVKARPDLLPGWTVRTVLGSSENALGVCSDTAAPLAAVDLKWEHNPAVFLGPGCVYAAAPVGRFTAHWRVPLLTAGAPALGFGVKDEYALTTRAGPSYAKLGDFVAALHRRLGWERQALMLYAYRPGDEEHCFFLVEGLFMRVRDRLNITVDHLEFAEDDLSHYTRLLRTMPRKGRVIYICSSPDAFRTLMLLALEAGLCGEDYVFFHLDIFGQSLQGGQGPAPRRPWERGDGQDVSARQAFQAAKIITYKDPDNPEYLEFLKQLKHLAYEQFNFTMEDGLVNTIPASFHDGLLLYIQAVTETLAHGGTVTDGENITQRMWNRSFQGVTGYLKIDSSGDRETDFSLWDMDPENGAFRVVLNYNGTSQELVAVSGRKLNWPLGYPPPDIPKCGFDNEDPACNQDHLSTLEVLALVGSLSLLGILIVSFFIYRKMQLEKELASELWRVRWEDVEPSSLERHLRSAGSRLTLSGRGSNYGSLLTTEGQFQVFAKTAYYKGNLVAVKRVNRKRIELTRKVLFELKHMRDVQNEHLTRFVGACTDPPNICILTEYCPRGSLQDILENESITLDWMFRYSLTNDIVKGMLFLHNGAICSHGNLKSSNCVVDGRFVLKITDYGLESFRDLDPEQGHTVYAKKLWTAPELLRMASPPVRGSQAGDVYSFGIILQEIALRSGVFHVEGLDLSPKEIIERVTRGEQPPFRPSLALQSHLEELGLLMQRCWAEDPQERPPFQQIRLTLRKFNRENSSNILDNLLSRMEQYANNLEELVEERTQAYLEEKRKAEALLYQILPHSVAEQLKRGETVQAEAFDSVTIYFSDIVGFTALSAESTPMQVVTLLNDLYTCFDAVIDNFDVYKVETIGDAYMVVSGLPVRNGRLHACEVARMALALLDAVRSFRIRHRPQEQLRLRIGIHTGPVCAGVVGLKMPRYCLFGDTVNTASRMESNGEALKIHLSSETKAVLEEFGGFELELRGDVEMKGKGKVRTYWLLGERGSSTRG
GC-B act: GC-B (human) receptor activation; P20594; HEK293-GC-B cells, CNP EC30, cGMP TR-FRET; 0% at EC30 CNP, 100% saturating CNP; activation, % at 10 µM; hit rate 0.11% among 370,000; AID 1920062;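 active means activation at 10 µM reaching about 35% in either raw or pattern-adjusted values, limit read from the data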
Fh CTSL1 inh: counter-screen for PFM18AAP inhibitors: inhibitors of F. hepatica cathepsin L1. recombinant F. hepatica cathepsin L1, Z-Leu-Arg-MCA fluorescence. inhibition, % at 5.96 µM. hit rate 0.49% among 300,000. AID 1906;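 active means inhibition above the mean of all tested compounds plus 3 SD, set per screening campaign, cut at about 17% in these data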;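 further: 0% = plate median of test compound wells and 100% = 1 µM Z-Phe-Ala-diazomethylketone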
* hit, by the source's call; · = no result shown.

SMILES | HCV core dimer | ASAP1 inh | ARFGAP1 inhibitor | NPR1 activator | GC-B act | Fh CTSL1 inh
Cc1cc(S(=O)(=O)ON2C(=O)c3ccccc3C2=O)ccc1F | -3.5 | -2.0 | 2.0 | 40.3* | 34.7 | 3.7
c1cc2c3c(cccc3c1)NC1(CCCCCC1)N2 | 51.7* | 2.6 | 9.6 | -4.0 | -2.6 | 5.8
C=CCN1C(=O)[C@@H](CC(=O)NCc2cccc3ccccc23)[C@]2(C(=O)OCC)CCCCC/C=C/12 | · | · | · | -3.4 | -9.6 | ·
Cc1cc(NC(=O)c2ccccc2C)ccc1NC(=O)c1ccccc1Cl | -4.3 | 4.8 | 8.0 | 2.8 | -0.2 | -2.4
COc1ccc2oc(=N)c(C(=O)Nc3ccccc3Cl)cc2c1 | -15.9 | -0.3 | -4.2 | -2.7 | -0.1 | 20.0*
N#CC1=C(N)Oc2c(oc(CO)cc2=O)C1c1ccsc1 (stereo not given) | 6.4 | 12.3 | -3.3 | -0.3 | 1.6 | -2.0
Cc1c(Cl)cnc(NC(=O)COC(=O)c2ccc([N+](=O)[O-])s2)c1Cl | 40.6 | 13.8 | -3.9 | -4.9 | -2.9 | 58.9*
Cc1cc(S(=O)(=O)c2ccc([N+](=O)[O-])cn2)ccc1Br | 1.0 | 2.7 | -0.6 | 19.5 | 36.6* | 3.7
Cc1cc(OCCCC(=O)Nc2nnc(C3CC3)s2)ccc1Cl | · | -6.4 | -3.4 | 1.0 | -2.0 | ·
COc1cc2c3nnc(-c4ccc(F)cc4)c-3cn(Cc3ccc(F)cc3)c2cc1OC | 11.6 | 12.7 | 15.4 | 3.5 | 12.8 | -2.4
O=C1c2ccccc2C(Nc2ccc3c(c2)OCO3)N1Cc1ccc2c(c1)OCO2 (stereo not given) | 50.2* | 12.5 | 3.5 | 59.1* | -5.5 | 1.7
Cc1ccc(-c2csc(N3N=C(c4ccccc4)/C(=C\c4ccc(N(C)C)cc4)C3=O)n2)cc1 | 46.4* | · | · | · | · | -1.4
CC(C)CCOP(=O)(c1ccc(N(C)C)cc1)C(Nc1ccccc1)c1ccc(N(C)C)cc1 (stereo not given) | 14.3 | -1.1 | 19.8 | -2.7 | 9.4 | 2.9
O=c1[nH]c(C2CCN(S(=O)(=O)c3ccccc3)CC2)nc2c1nnn2Cc1cccc(Cl)c1 | 10.8 | 1.7 | -6.3 | -14.4 | -5.2 | -5.8
Cn1c(SCC(=O)Nc2sccc2C#N)nnc1-c1ccccc1 | 48.5* | 2.9 | 7.2 | -1.7 | 2.0 | 5.8
C/C(=N/NC(N)=S)c1cc2ccc(O)cc2oc1=O | -3.3 | -19.1 | -8.6 | 2.6 | 4.5 | 20.0*
c1csc(CNc2ncnc3ccc(-c4ccoc4)cc23)c1 | · | 13.6 | 2.4 | 30.8 | 27.7 | ·
COC(=O)COc1ccc2c(c1)O/C(=C\c1cccc([N+](=O)[O-])c1)C2=O | 12.6 | -4.8 | 7.2 | 15.5 | 20.7 | 0.9
O=C(N/C(=C\c1ccc([N+](=O)[O-])cc1)C(=O)N1CCCCC1)c1ccc(Br)o1 | 2.5 | -4.9 | 5.7 | -2.4 | 4.4 | 1.1
C[C@@H]1C(=O)O[C@H]2[C@H](O)[C@@]34[C@H]5C[C@@H](C(C)(C)C)[C@]36[C@@H](OC(=O)[C@@H]6O)O[C@@]4(C(=O)O5)[C@@]12O | 9.6 | -16.3 | 1.8 | 3.1 | 1.1 | -5.1
CCOC(=O)/C=C/C(=O)Nc1ccc(S(=O)(=O)N2CCCCCC2)cc1 | 10.2 | 0.9 | 14.3 | 3.4 | -0.6 | 31.2*
Cc1nn(-c2ccccc2)c(C)c1-c1cc(C(=O)N/N=C/c2cccnc2)[nH]n1 | 2.2 | 6.1 | 1.9 | -5.0 | -1.3 | -1.9
Cc1ccc(S(=O)(=O)NC(Cc2ccccc2)C(=O)NN)cc1 (stereo not given) | 1.0 | 2.8 | 1.2 | -1.4 | -0.3 | 0.3
CCn1nc(C(=O)OCC(=O)N2CCc3ccccc32)c2ccccc2c1=O | 9.0 | 14.6 | 1.7 | 4.1 | 5.3 | 4.9
CCN(CC)c1ccc(NC(=O)CSc2ccsc2[N+](=O)[O-])c(C)c1 | 48.6* | 4.1 | 1.2 | -2.8 | 1.7 | 4.7
SMILES | HCV core dimer | ASAP1 inh | ARFGAP1 inhibitor | NPR1 activator | GC-B act | Fh CTSL1 inh
C#CCOCCOCCOCCNc1nc(N2CCN(C(=O)[C@H]([C@@H](C)CC)n3cc([C@@H](N)CC(C)C)nn3)CC2)nc(N2CCN(C(=O)[C@H]([C@@H](C)CC)n3cc([C@@H](N)CC(C)C)nn3)CC2)n1 | -25.1 | 13.4 | -2.4 | -2.0 | 6.3 | 24.8*
C[C@H](CO)N1C[C@H](C)[C@@H](CN(C)S(=O)(=O)c2cccs2)Oc2ccc(NC(=O)Nc3ccc(C(F)(F)F)cc3)cc2C1=O | · | 12.5 | 0.8 | 1.2 | 4.5 | ·
O=C(Nc1ccc(NC(=O)c2cc3ccccc3o2)cc1)c1ccc2c(c1)OCCO2 | 11.6 | -0.7 | 15.4 | -8.4 | -2.5 | 2.0
Cc1ccc(C(C[N+](=O)[O-])c2c(C)[nH]n(-c3ccccc3)c2=O)cc1 (stereo not given) | -1.9 | -9.8 | 2.0 | -4.0 | 1.8 | 30.9*
Cn1c(SCC(=O)Nc2sccc2C#N)nnc1C1CC1 | · | 3.9 | -13.6 | -4.4 | 1.8 | ·
CCOC(=O)c1c(-c2ccc(C)o2)csc1NC(=O)COC(=O)c1ccc(NC(N)=O)cc1 | 49.0* | 13.9 | 6.6 | -3.4 | -6.1 | 18.9*
COc1cccc2sc(Nc3nc(-c4cc5ccccc5oc4=O)cs3)nc12 | 15.9 | 22.9 | 30.4* | 5.1 | 0.0 | 0.1
CC(=O)c1ccc2c(c1)C1C=CCC1C(C(=O)O)N2 (stereo not given) | · | -10.5 | -7.9 | -12.1 | -2.6 | ·
N#Cc1c2c(c(Nc3ccc(F)cc3)n3c1nc1ccccc13)CCCC2 | · | 21.1 | -5.1 | 44.0* | 12.1 | ·
COc1ccc(NC(=O)CSc2nc3sc4c(c3c(=O)n2-c2ccc(OC)cc2)CCN(C)C4)cc1 | -28.3 | 11.9 | 19.6 | 12.9 | -6.1 | 2.8
COC(=O)CN(C#N)c1nc(NCc2ccccc2)nc(OC)n1 | · | -3.4 | 3.9 | -4.9 | 0.5 | ·
COC(=O)C1=CC(=O)C=C(OC)[C@@]12Oc1cc(C)cc(OC)c1C2=O | · | · | · | 79.0* | 33.9 | ·
CC(C)CCn1cnc2c(c1=O)c1nc3ccccc3nc1n2Cc1ccc2c(c1)OCO2 | · | -11.0 | 2.4 | 39.2 | 50.1* | ·
Cc1cccc(C(=O)N[C@H](C(=O)OCc2cc(=O)n3c(n2)sc2ccccc23)C(C)C)c1 | 48.8* | -8.7 | 3.6 | 2.9 | 6.6 | -4.8
COc1cc(-c2nnc(COC(=O)c3cc(C)no3)o2)cc(OC)c1OC | 1.1 | -3.5 | 4.7 | 1.5 | -3.7 | -11.4
O=C(Nc1nc2ccc(F)cc2s1)C1CCN(S(=O)(=O)c2cc([N+](=O)[O-])ccc2Cl)CC1 | 46.5* | 14.8 | 23.3 | 21.7 | -7.4 | 0.2
C=CCOC(=O)c1[nH]c2c(c1C)C(=O)CC(c1ccco1)C2 (stereo not given) | 27.6 | · | · | · | · | -2.8
O=C1c2ccccc2C(Nc2ccc3c(c2)OCO3)N1Cc1ccco1 (stereo not given) | 18.2 | -1.6 | -1.6 | 40.7* | -1.8 | 0.2
Cc1ccc(C(=O)Cn2ncsc2=N)cc1 | 0.7 | -1.8 | 3.3 | 1.6 | -0.1 | 61.9*
COc1ccc(F)cc1-c1cc(C(=O)NCc2cccc(C(F)(F)F)c2)[nH]n1 | · | 0.8 | 4.9 | 10.5 | 5.5 | ·
CNc1cncc(-c2ccc(OC)cc2)n1 | · | -4.3 | 2.9 | -1.8 | -0.6 | ·
